The results in this text go back to ChEMBL document CHEMBL2346655, “Synthesis and in vitro biological evaluation of 2,6,9-trisubstituted purines targeting multiple cyclin-dependent kinases” (Eur J Med Chem, 2013).

Experiment [1] has as its system CCRF-CEM. Put plainly: Cytotoxicity against human CEM cells assessed as reduction in number of viable cells after 72 hrs by fluorescence assay. It is filed as functional, cell-based. The procedure, abridged: (§1)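 Three-fold compound dilutions tested in triplicate on cultured cells for 72 h. Viable cells detected by adding Calcein AM and reading fluorescence at 485/538 nm (ex/em).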

Experiment [2] deals with K562. In words: Cytotoxicity against human K562 cells assessed as reduction in number of viable cells after 72 hrs by fluorescence assay. The class given is functional, cell-based. The following applies: K562, 72 h. Summed up:
as §1

The test system of experiment [3] is HCT-116. In words: Cytotoxicity against human HCT116 cells assessed as reduction in number of viable cells after 72 hrs by fluorescence assay. It is filed as functional, cell-based. The settings on record: HCT-116, 72 h. The procedure, abridged: as §1
Experiment [4] deals with G-361. In words: Cytotoxicity against human G361 cells assessed as reduction in number of viable cells after 72 hrs by fluorescence assay. The class given is functional, cell-based. The following applies: G-361, 72 h. Summed up: as §1
Experiment [5] addresses Cyclin-dependent kinase 2/cyclin E1 (Homo sapiens, UniProt P24941). Put plainly: Inhibition of CDK2/Cyclin E (unknown origin) expressed in Sf9 cells using histone H1 as substrate.
Experiment [6] deals with MCF7. In words: Cytotoxicity against human MCF7 cells assessed as reduction in number of viable cells after 72 hrs by fluorescence assay. The class given is functional, cell-based. The following applies: MCF7, 72 h. Summed up:
as §1

In experiment [7] the test system is HOS. Put plainly: Cytotoxicity against human HOS cells assessed as reduction in number of viable cells after 72 hrs by fluorescence assay. The class given is functional, cell-based. Summed up:
as §1

Experiment [8] concerns the target Cyclin-dependent kinase 7/ cyclin H (Homo sapiens, UniProt P50613). In words: Inhibition of CDK7/CyclinH/MAT1 (unknown origin) using (YSPTSPS)2KK as substrate. It is filed as protein-complex assay. The procedure, abridged:
(§2)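 Buffer was 60 mM HEPES-NaOH pH 7.5, 3 mM MgCl2, 3 mM MnCl2, vanadate, DTT and PEG. Reactions were stopped with H3PO4 and spotted on P-81 paper, which was then washed. Radioactivity was imaged; IC50 taken from dose–response curves.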

For experiment [9], the target named is CDK9/cyclin T1 (Homo sapiens, UniProt P50750). In words: Inhibition of CDK9/CyclinT1 (unknown origin) using (YSPTSPS)2KK as substrate. It is filed as protein-complex assay. The procedure, abridged:
as §2

For experiment [10], the target named is Cyclin-dependent kinase 5/CDK5 activator 1 (Homo sapiens, UniProt Q00535). In words: Inhibition of CDK5/P35 (unknown origin) using histone H1 as substrate. It is filed as protein-complex assay.
Cyclin-dependent kinase 5/CDK5 activator 1, sequence (Q00535 whole entry): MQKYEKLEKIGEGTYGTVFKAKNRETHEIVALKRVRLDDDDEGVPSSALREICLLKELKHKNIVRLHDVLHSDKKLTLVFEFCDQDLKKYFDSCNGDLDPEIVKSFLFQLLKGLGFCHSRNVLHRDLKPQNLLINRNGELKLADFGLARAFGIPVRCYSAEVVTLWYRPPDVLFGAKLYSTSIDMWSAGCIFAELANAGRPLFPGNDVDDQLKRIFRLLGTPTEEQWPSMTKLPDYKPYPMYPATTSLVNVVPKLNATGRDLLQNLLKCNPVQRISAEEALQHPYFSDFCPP
Cyclin-dependent kinase 5/CDK5 activator 1, sequence (Q15078 whole entry, further chain): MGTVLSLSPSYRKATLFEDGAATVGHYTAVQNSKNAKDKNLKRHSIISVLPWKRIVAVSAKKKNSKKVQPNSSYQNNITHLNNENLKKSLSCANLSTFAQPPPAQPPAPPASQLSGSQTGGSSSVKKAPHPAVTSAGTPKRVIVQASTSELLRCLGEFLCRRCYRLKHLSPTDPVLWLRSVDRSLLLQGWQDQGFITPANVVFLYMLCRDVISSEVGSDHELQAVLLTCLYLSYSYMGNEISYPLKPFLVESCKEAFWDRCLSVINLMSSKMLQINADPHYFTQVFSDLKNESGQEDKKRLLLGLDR

CDK9/cyclin T1, sequence (O60563 whole entry): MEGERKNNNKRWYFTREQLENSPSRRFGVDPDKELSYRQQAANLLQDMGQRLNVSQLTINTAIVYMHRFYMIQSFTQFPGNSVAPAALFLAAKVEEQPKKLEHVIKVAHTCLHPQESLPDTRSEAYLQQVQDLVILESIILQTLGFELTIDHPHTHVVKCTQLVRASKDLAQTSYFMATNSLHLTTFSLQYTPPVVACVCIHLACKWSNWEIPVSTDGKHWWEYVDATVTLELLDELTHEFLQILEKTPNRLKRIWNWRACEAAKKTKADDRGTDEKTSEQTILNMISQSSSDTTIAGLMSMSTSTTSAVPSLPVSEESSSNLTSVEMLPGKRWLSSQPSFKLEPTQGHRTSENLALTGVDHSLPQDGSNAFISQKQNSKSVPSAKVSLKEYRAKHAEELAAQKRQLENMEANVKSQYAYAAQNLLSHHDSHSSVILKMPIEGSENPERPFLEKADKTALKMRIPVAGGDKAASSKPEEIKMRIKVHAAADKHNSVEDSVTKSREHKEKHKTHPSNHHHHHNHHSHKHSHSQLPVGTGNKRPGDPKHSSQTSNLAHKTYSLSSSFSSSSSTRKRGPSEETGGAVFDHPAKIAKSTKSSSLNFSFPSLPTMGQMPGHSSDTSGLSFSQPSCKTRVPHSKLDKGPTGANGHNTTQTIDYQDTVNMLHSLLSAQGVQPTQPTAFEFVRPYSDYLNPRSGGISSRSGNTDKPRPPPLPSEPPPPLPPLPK
CDK9/cyclin T1, sequence (P50750 whole entry): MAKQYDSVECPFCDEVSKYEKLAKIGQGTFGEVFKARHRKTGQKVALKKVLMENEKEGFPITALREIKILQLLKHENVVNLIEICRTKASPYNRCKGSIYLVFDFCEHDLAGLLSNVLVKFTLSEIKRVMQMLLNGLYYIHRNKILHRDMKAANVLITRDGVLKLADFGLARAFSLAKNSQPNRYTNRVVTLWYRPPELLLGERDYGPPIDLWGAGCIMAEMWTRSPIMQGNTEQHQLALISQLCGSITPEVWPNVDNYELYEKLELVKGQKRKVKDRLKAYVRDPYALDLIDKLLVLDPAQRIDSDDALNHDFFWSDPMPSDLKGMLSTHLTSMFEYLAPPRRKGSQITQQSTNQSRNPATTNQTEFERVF
Cyclin-dependent kinase 7/ cyclin H, sequence (P51946 whole entry): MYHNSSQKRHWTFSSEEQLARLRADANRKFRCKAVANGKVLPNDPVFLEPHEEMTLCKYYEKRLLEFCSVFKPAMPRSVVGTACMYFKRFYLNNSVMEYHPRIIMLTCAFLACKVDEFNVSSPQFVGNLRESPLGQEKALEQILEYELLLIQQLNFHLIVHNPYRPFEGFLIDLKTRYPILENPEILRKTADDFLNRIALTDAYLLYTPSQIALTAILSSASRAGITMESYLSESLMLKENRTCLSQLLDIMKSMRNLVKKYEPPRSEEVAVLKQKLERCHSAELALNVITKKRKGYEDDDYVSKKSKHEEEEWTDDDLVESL
Cyclin-dependent kinase 7/ cyclin H, sequence (P50613 whole entry): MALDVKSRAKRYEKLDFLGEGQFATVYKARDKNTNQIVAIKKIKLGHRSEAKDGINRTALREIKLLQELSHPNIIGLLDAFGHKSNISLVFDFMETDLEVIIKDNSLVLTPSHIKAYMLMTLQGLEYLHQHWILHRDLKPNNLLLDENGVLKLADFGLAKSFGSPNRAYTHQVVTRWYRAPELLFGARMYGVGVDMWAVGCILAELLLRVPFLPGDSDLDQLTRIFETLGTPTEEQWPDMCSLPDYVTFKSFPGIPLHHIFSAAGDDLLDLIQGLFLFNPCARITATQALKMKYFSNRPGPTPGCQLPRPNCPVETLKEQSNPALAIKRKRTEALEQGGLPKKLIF

For the compound `CC[C@H](CO)Nc1nc(NCc2cccc(OC)c2O)c2ncn(C(C)C)c2n1`, the half-inhibitory concentration (IC50) (commonly the concentration needed to halve the response being measured) in experiment [1] was found to be 16.6 µM; in [2], 54.8 µM; in experiment [3], 12.3 µM; in experiment [4], 22 µM; in experiment [5], 0.06 µM; in experiment [6], 12.6 µM. Besides, in [7], the concentration for half-maximal inhibition (IC50) came out at 14.8 µM.

Regarding `CC(C)n1cnc2c(NCc3cc(Cl)ccc3O)nc(NC3CCC(O)CC3)nc21` (centres undefined), the IC50 in [8] is 0.54 µM; in experiment [1] it was 3.2 µM; in experiment [9], 0.91 µM; in experiment [2], 2.4 µM; in experiment [3], 13.2 µM; in experiment [4] it was 8.2 µM. The half-inhibitory concentration (IC50) in experiment [10] was determined as 0.55 µM; in experiment [5] it was 0.061 µM; in [6] it was 2.6 µM; in experiment [7], 6.4 µM.

As for `CC(C)n1cnc2c(NCc3cc(Cl)ccc3O)nc(NC3CCC(N)CC3)nc21` (centres undefined), the IC50 is 0.16 µM in experiment [8]; 3.3 µM in [1]; 0.039 µM in experiment [9]; 2.4 µM in [2]; 2.4 µM in [3]; 2.4 µM in [4]. Further, the IC50 in experiment [10] was 0.125 µM; in [5] it was 0.025 µM; in experiment [6], 1.8 µM; in [7] it was 2.2 µM.

Turning to `CC[C@H](CO)Nc1nc(NCc2ccccc2O)c2ncn(C(C)C)c2n1` [OLOMOUCINE II], the IC50 in experiment [1] was 7.4 µM; in experiment [9], 0.815 µM; in experiment [2], 23 µM; in experiment [3] it was 4.1 µM; in [4] it was 9.2 µM; in experiment [6], 9.1 µM. The IC50 in experiment [7] came to 10.6 µM.

As to `CC[C@@H](Nc1nc(NCc2cc(F)ccc2O)c2ncn(C(C)C)c2n1)C(C)O` (mixture of isomers), the IC50 in experiment [8] amounted to 0.18 µM; in [1] it was 1.6 µM; in [9] it was 0.1 µM; in experiment [2], 2.9 µM; in [3], 1.8 µM; in experiment [4], 1.9 µM. In addition, the IC50 in experiment [10] worked out at 0.067 µM; in experiment [5] it was 0.0118 µM; in experiment [6], 1.8 µM; in experiment [7], 2.4 µM.

Take `CC(C)n1cnc2c(NCc3ccccc3N)nc(NCC(C)(C)O)nc21`: the IC50 in [8] was found to be 1.2 µM; in [1] it was 12.6 µM; in [9], 1.24 µM; in experiment [2], 34 µM; in experiment [3], 12.9 µM; in experiment [4], 12.6 µM. Moreover, the half-inhibitory concentration (IC50) worked out at 0.74 µM in [10], 0.02 µM in experiment [5], 13.5 µM in [6] and 16.9 µM in experiment [7].

Consider `CC(C)[C@H](Nc1nc(NCc2ccccc2N)c2ncn(C(C)C)c2n1)C(C)(C)O`, for which the IC50 in [8] is 0.29 µM; in experiment [1] it was 13.1 µM; in experiment [9] it was 0.845 µM; in [2] it was 39.8 µM; in [3], 11.8 µM; in experiment [4] it was 18.7 µM. Further, the half-maximal inhibitory concentration (IC50) in experiment [10] turned out to be 0.675 µM; in [5] it was 0.07 µM; in experiment [6], 12.8 µM; in experiment [7], 42.7 µM.

`CC[C@H](CO)Nc1nc(NCc2cc(F)ccc2O)c2ncn(C(C)C)c2n1`: the 50% inhibitory concentration (IC50) is 3.9 µM in experiment [1]; 0.106 µM in experiment [9]; 4.1 µM in experiment [2]; 4.8 µM in [3]; 6.5 µM in experiment [4]; 0.24 µM in experiment [10]. The IC50 in [5] worked out at 0.019 µM; in experiment [6], 3.6 µM; in experiment [7], 4.5 µM.

For the compound `CC(C)n1cnc2c(NCc3ccc(O)cc3)nc(N3CCNCC3)nc21`, the IC50 in experiment [1] amounted to 13.4 µM; in experiment [2], 9.3 µM; in experiment [3] it was 9.3 µM; in [4], 12.4 µM; in experiment [5], 0.34 µM; in [6] it was 4.1 µM. In [7], the IC50 worked out at 6.5 µM.

Consider `CC[C@@H](CO)Nc1nc(NCc2cccc(OC)c2O)c2ncn(C(C)C)c2n1`, for which the IC50 was found to be 10.7 µM in experiment [1]; 15.4 µM in [2]; 8.7 µM in experiment [3]; 7.8 µM in experiment [4]; 0.059 µM in [5]; 5.3 µM in experiment [6]. Also, the IC50 in experiment [7] amounted to 5.9 µM.

Regarding `CC(C)CNc1nc(NCc2ccccc2O)c2ncn(C(C)C)c2n1`, the half-maximal inhibitory concentration (IC50) came out at 13.6 µM in experiment [1]; 3.13 µM in experiment [9]; 10.8 µM in [2]; 22.2 µM in experiment [3]; 15.7 µM in [4]; 2.36 µM in experiment [10]. In addition, the IC50 in experiment [5] was determined as 0.22 µM; in experiment [6] it was 14.1 µM; in experiment [7] it was 23.9 µM.

On to `CC[C@H](CO)Nc1nc(NCc2ccccc2)c2ncn(C(C)C)c2n1` [SELICICLIB], for which the half-maximal inhibitory concentration (IC50) in [1] stood at 16.3 µM; in experiment [2], 45.5 µM; in experiment [3], 14.4 µM; in experiment [4] it was 22.4 µM; in experiment [6], 12.3 µM; in experiment [7], 24.3 µM.

For the compound `CC(C)n1cnc2c(NCc3cc(Cl)ccc3O)nc(N[C@@H](C)C(C)(C)O)nc21`, the 50% inhibitory concentration (IC50) in experiment [1] worked out at 2.5 µM; in experiment [2] it was 2 µM; in experiment [3], 1.8 µM; in experiment [4], 1.2 µM; in experiment [5], 0.0243 µM; in experiment [6] it was 1.4 µM. Also, the half-inhibitory concentration (IC50) in [7] is 1.8 µM.

Take `CC(C)n1cnc2c(NCc3ccccc3N)nc(NCCC(C)(C)O)nc21`: the half-inhibitory concentration (IC50) in [1] was 100 µM; in experiment [9], greater than 5 µM; in experiment [2], 100 µM; in experiment [3], 100 µM; in experiment [4], 100 µM; in experiment [10], greater than 5 µM. The results for the IC50 in experiment [5], in [6] and in experiment [7] were 0.79 µM, 100 µM and 100 µM, respectively.

As to `CC(C)n1cnc2c(NCc3ccccc3O)nc(NCCC(C)(C)O)nc21`, the half-inhibitory concentration (IC50) was 34.6 µM in experiment [1]; greater than 5 µM in experiment [9]; 47.3 µM in experiment [2]; 64.1 µM in [3]; 52.2 µM in [4]; 4.49 µM in experiment [10]. Moreover, the IC50 in [5] was found to be 0.26 µM; in [6], 65.9 µM; in experiment [7], 45.5 µM.

Consider `CC[C@H](CO)Nc1nc(NCc2cc(Cl)ccc2O)c2ncn(C(C)C)c2n1`, for which the IC50 in experiment [1] worked out at 3.7 µM; in experiment [9], 0.285 µM; in experiment [2] it was 3.2 µM; in experiment [3] it was 5.4 µM; in experiment [4] it was 4.3 µM; in [10], 0.15 µM. Further, the values for the concentration for half-maximal inhibition (IC50) in experiment [5], in [6] and in [7] were 0.0094 µM, 4.6 µM and 5 µM, respectively.

In the case of `COc1ccc(CNc2nc(N3CCN(C)CC3)nc3c2ncn3C(C)C)cc1`, the IC50 in experiment [1] is 13.1 µM; in [2] it was 11.9 µM; in [3], 13.4 µM; in experiment [4] it was 13.9 µM; in experiment [5], 0.89 µM; in [6], 12 µM. In addition, the concentration for half-maximal inhibition (IC50) in experiment [7] was 11.2 µM.

On to `CC(C)n1cnc2c(NCc3cc(Cl)ccc3O)nc(NCC(C)(C)O)nc21`, for which the IC50 in experiment [8] turned out to be 0.435 µM; in [1], 3.9 µM; in [2], 5.1 µM; in [3] it was 4 µM; in experiment [4] it was 4.3 µM; in experiment [10], 0.069 µM. Moreover, the IC50 is 0.019 µM in experiment [5], 2.7 µM in [6] and 4.4 µM in experiment [7].

For the compound `CC[C@H](CO)Nc1nc(NCc2cccc(OC)c2OC)c2ncn(C(C)C)c2n1`, the half-maximal inhibitory concentration (IC50) came out at 38 µM in experiment [1]; 40.1 µM in experiment [2]; 29.5 µM in [3]; 46.6 µM in experiment [4]; 0.031 µM in experiment [5]; 21 µM in [6]. In addition, the 50% inhibitory concentration (IC50) in experiment [7] amounted to 67.5 µM.

For the compound `CC[C@H](CO)Nc1nc(NCc2ccc(N)cc2)c2ncn(C(C)C)c2n1`, the concentration for half-maximal inhibition (IC50) in experiment [1] worked out at 22.6 µM; in experiment [2] it was 71.5 µM; in experiment [3], 23.8 µM; in experiment [4], 26 µM; in [6], 18.1 µM; in experiment [7], 29.4 µM.

`COc1cccc(CNc2nc(N3CCNCC3)nc3c2ncn3C(C)C)c1O`: the IC50 in experiment [1] was 27.5 µM; in experiment [2] it was 14.2 µM; in [3] it was 22.5 µM; in experiment [4], 18.9 µM; in experiment [5] it was 0.63 µM; in experiment [6], 8.3 µM. In addition, the IC50 in experiment [7] amounted to 30.6 µM.

As for `COc1ccc(CNc2nc(N3CCNCC3)nc3c2ncn3C(C)C)cc1`, the IC50 in [1] turned out to be 10.8 µM; in experiment [2], 5.3 µM; in experiment [3], 11.5 µM; in [4], 10.1 µM; in experiment [5] it was 0.89 µM; in [6], 3.53 µM. Besides, the IC50 in experiment [7] stood at 5.1 µM.
